Key:
Format in all cases: functional
H4 [1] = assay: Increase in light chain 3-GFP+ autophagosome vesicle intensity per cell in human H4 cells at 6.1 uM after 24 hrs by high throughput fluorescence microscopy relative to control
Procedure, shortened: (§1)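 H4 cells stably expressing LC3-GFP, seeded in 96-well plates and exposed to compound for 24 h; fixed in 4% paraformaldehyde, nuclei stained with 3 μg/ml DAPI. Automated fluorescence microscopy scored number, size and intensity of LC3-GFP spots; values expressed relative to DMSO-treated wells, rapamycin positive control. Triplicate wells, mean ± SD; experiments repeated three times.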

H4 [2] = assay: Increase in long-lived protein degradation in human H4 cells after 1 hr relative to control; set-up: concentration or dose not given beside the values
H4 [3] = assay: Effect on FYVE-RFP+ vesicle intensity per cell in human H4 cells after 2 hrs relative to control; set-up: concentration or dose not given beside the values
Procedure, shortened: (§2)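 H4 cells stably expressing FYVE-RFP (H4-FYVE), grown in DMEM with 10% FBS, penicillin/streptomycin and 2 mM L-glutamine at 37°C, 5% CO2, seeded in 96-well plates and exposed to compound. Fixed in 4% paraformaldehyde, nuclei stained with 3 μg/ml DAPI, FYVE-RFP+ vesicles quantified by high-throughput fluorescence microscopy against DMSO control. Triplicate wells, mean ± SD.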

H4 [4] = assay: Effect on FYVE-RFP+ vesicle intensity per cell in human H4 cells after 4 hrs relative to control; set-up: concentration or dose not given beside the values; procedure, shortened: as §2
H4 [5] = assay: Increase in long-lived protein degradation in human H4 cells after 24 hrs relative to control; set-up: concentration or dose not given beside the values
H4 [6] = assay: Increase in light chain 3-GFP+ autophagosome vesicle number per cell in human H4 cells at 6.1 uM after 24 hrs by high throughput fluorescence microscopy relative to control
Procedure, shortened: (§3)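 H4 cells stably expressing LC3-GFP, kept in DMEM/10% FBS at 37°C, 5% CO2, were seeded in 96-well plates and exposed to compound for 24 h. Cells were then fixed in 4% paraformaldehyde and stained with 3 μg/ml DAPI. Automated fluorescence microscopy scored the number, size and intensity of LC3-GFP spots. Values are percent of DMSO wells, in triplicate, mean ± SD. Rapamycin served as positive control.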

H4 [7] = assay: Increase in long-lived protein degradation in human H4 cells after 4 hrs relative to control; set-up: concentration or dose not given beside the values
H4 [8] = assay: Induction of light chain 3-GFP level in human H4 cells at 6.1 uM after 24 hrs by high throughput fluorescence microscopy relative to control; procedure, shortened: as §3
H4 [9] = assay: Increase in long-lived protein degradation in human H4 cells after 2 hrs relative to control; set-up: concentration or dose not given beside the values
H4 [10] = assay: Effect on FYVE-RFP+ vesicle intensity per cell in human H4 cells after 8 hrs relative to control; set-up: concentration or dose not given beside the values; procedure, shortened: as §2
H4 [11] = assay: Increase in light chain 3-GFP+ autophagosome vesicle area per cell in human H4 cells at 6.1 uM after 24 hrs by high throughput fluorescence microscopy relative to control; procedure, shortened: as §1
H4 [12] = assay: Decrease in FYVE-RFP+ vesicle intensity per cell in human H4 cells after 8 hrs relative to control; set-up: concentration or dose not given beside the values; procedure, shortened: as §2
H4 [13] = assay: Increase in light chain 3-GFP+ autophagosome vesicle intensity per cell in human H4 cells at 3.6 uM after 24 hrs by high throughput fluorescence microscopy relative to control
Procedure, shortened: (§4)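 H4 cells stably expressing LC3-GFP, seeded in 96-well plates and exposed to compound for 24 h; screening concentrations were 3–12 μM, with rapamycin 0.22 μM and bafilomycin A1 0.40 μM. Cells fixed in 4% paraformaldehyde and stained with 3 μg/ml DAPI. Number, size and intensity of LC3-GFP spots measured by high-throughput fluorescence microscopy and expressed as percent of DMSO-treated wells. Rapamycin was the positive control. Triplicate wells, mean ± SD; experiments repeated three times.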

H4 [14] = assay: Induction of light chain 3-GFP level in human H4 cells at 3.6 uM after 24 hrs by high throughput fluorescence microscopy relative to control
Procedure, shortened: (§5)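 H4 cells stably expressing LC3-GFP, grown in DMEM with 10% FBS, penicillin/streptomycin and 2 mM L-glutamine at 37°C, 5% CO2. Cells were seeded in 96-well plates and exposed to library compounds at 3–12 μM for 24 h, then fixed in 4% paraformaldehyde and stained with 3 μg/ml DAPI. LC3-GFP spot number, size and intensity were measured by high-throughput fluorescence microscopy and expressed relative to DMSO. Triplicates, mean ± SD.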

H4 [15] = assay: Increase in light chain 3-GFP+ autophagosome vesicle area per cell in human H4 cells at 3.6 uM after 24 hrs by high throughput fluorescence microscopy relative to control; procedure, shortened: as §4
H4 [16] = assay: Decrease in FYVE-RFP+ vesicle intensity per cell in human H4 cells after 4 hrs relative to control; set-up: concentration or dose not given beside the values; procedure, shortened: as §2
H4 [17] = assay: Decrease in FYVE-RFP+ vesicle intensity per cell in human H4 cells after 2 hrs relative to control; set-up: concentration or dose not given beside the values; procedure, shortened: as §2
H4 [18] = assay: Increase in light chain 3-GFP+ autophagosome vesicle number per cell in human H4 cells at 3.6 uM after 24 hrs by high throughput fluorescence microscopy relative to control
Procedure, shortened: (§6)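 H4 cells stably expressing LC3-GFP were grown in DMEM with 10% FBS and 2 mM L-glutamine at 37°C, 5% CO2. They were exposed to each compound for 24 h, with DMSO as negative and rapamycin as positive control. Cells were then fixed in 4% paraformaldehyde and stained with 3 μg/ml DAPI. High-throughput fluorescence imaging scored LC3-GFP spot number, size and intensity, expressed relative to DMSO. Mean ± SD of triplicates; experiments repeated three times.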

H4 [19] = assay: Increase in FYVE-RFP+ vesicle intensity per cell in human H4 cells after 2 hrs relative to control; set-up: concentration or dose not given beside the values; procedure, shortened: as §2
H4 [20] = assay: Increase in FYVE-RFP+ vesicle intensity per cell in human H4 cells after 4 hrs relative to control; set-up: concentration or dose not given beside the values; procedure, shortened: as §2
H4 [21] = assay: Increase in light chain 3-GFP+ autophagosome vesicle area per cell in human H4 cells at 3.4 uM after 24 hrs by high throughput fluorescence microscopy relative to control; procedure, shortened: as §1
H4 [22] = assay: Increase in light chain 3-GFP+ autophagosome vesicle intensity per cell in human H4 cells at 3.4 uM after 24 hrs by high throughput fluorescence microscopy relative to control; procedure, shortened: as §1
H4 [23] = assay: Induction of light chain 3-GFP level in human H4 cells at 3.4 uM after 24 hrs by high throughput fluorescence microscopy relative to control; procedure, shortened: as §3
H4 [24] = assay: Increase in light chain 3-GFP+ autophagosome vesicle number per cell in human H4 cells at 3.4 uM after 24 hrs by high throughput fluorescence microscopy relative to control; procedure, shortened: as §1
H4 [25] = assay: Increase in FYVE-RFP+ vesicle intensity per cell in human H4 cells after 8 hrs relative to control; set-up: concentration or dose not given beside the values; procedure, shortened: as §2
H4 [26] = assay: Increase in light chain 3-GFP+ autophagosome vesicle area per cell in human H4 cells at 5.9 uM after 24 hrs by high throughput fluorescence microscopy relative to control; procedure, shortened: as §4
H4 [27] = assay: Increase in light chain 3-GFP+ autophagosome vesicle number per cell in human H4 cells at 5.9 uM after 24 hrs by high throughput fluorescence microscopy relative to control; procedure, shortened: as §6
H4 [28] = assay: Induction of light chain 3-GFP level in human H4 cells at 5.9 uM after 24 hrs by high throughput fluorescence microscopy relative to control; procedure, shortened: as §5
H4 [29] = assay: Increase in light chain 3-GFP+ autophagosome vesicle intensity per cell in human H4 cells at 5.9 uM after 24 hrs by high throughput fluorescence microscopy relative to control; procedure, shortened: as §6

Compound	Activity (H4 [2]) [%]	Activity (H4 [5]) [%]	Activity (H4 [7]) [%]	Activity (H4 [9]) [%]	Activity (H4 [19]) [%]	Activity (H4 [20]) [%]	Activity (H4 [25]) [%]	other results
CC1=C2C[C@H]3[C@@H](CC=C4C[C@@H](O)CC[C@@]43C)[C@@H]2CC[C@]12O[C@@H]1C[C@H](C)CN[C@H]1[C@H]2C [CYCLOPAMINE]	91.74	103.97	109.69	111.02				Activity (H4 [1]): 1564.12%; Activity (H4 [3]): 108.75%; Activity (H4 [4]): 75.21%; Activity (H4 [6]): 313.88%; Activity (H4 [8]): 110.76%; Activity (H4 [10]): 96.38%; Activity (H4 [11]): 511.72%
CC[C@@]1([C@@H]2O[C@@H]([C@H]3O[C@@](O)(CO)[C@H](C)C[C@@H]3C)C[C@@H]2C)CC[C@H]([C@]2(C)CC[C@]3(C[C@H](O)[C@@H](C)[C@@H]([C@@H](C)[C@@H](OC)[C@H](C)C(=O)O)O3)O2)O1 [MONENSIN]	107.28	107.54	109.16	123.64				Activity (H4 [12]): 59.14%; Activity (H4 [13]): 639.29%; Activity (H4 [14]): 92.38%; Activity (H4 [15]): 418.31%; Activity (H4 [16]): 66.44%; Activity (H4 [17]): 81.22%; Activity (H4 [18]): 312.92%
CO[C@@H]1C[C@@H](C[C@H]2CC[C@H](C)[C@H]([C@@H](C)C(=O)O)O2)O[C@]2(O[C@](C)([C@H]3CC[C@@](C)([C@@H]4O[C@@H]([C@H]5O[C@@](O)(CO)[C@H](C)C[C@@H]5C)C[C@@H]4C)O3)C[C@H]2C)[C@@H]1C [NIGERICIN]	91.75	95.98	96.9	88.14	148.43	145.4	140.54	Activity (H4 [21]): 551.04%; Activity (H4 [22]): 747.88%; Activity (H4 [23]): 106.9%; Activity (H4 [24]): 375.67%
CN(C)C[C@H](O)Cn1c2ccc(Br)cc2c2cc(Br)ccc21 [WISKOSTATIN]	68.51	97.71	92.99	90.21	267.9	240.08	131.93	Activity (H4 [26]): 1226.54%; Activity (H4 [27]): 789.24%; Activity (H4 [28]): 96.96%; Activity (H4 [29]): 2401.38%

Source: ChEMBL document CHEMBL1145471, “Small molecule regulators of autophagy identified by an image-based high-throughput screen” (Proc Natl Acad Sci U S A, 2007)
